Measured values of several laboratories.
Target: Serine/threonine-protein kinase PAK 2 (PAK2, Homo sapiens, UniProt Q13177)

COc1cc2ncnc(Nc3ccc(F)c(Cl)c3)c2cc1OCCCN1CCOCC1 — remaining signal (cell-free assay; 0.5 µM): 100%
CNc1cccc2cc(C(=O)Nc3ccc(C(=O)O)cc3)c(=O)[nH]c12 — inhibition (enzyme activity; inhibitor; 10 µM): 20%
Cc1noc([C@H]2C[C@@H](c3ccc(C(F)(F)F)cc3)CN(C(=O)N3CCS(=O)(=O)C3)C2)n1 — remaining binding (cell-free assay; competition with immobilised ligand; 1 µM): 87%
Cc1ccc(NC(=O)c2ccc(C)c(C(F)(F)F)c2)cc1C#Cc1nn(C2CCC(O)CC2)c2ncnc(N)c12 (centres unmarked) — remaining signal (cell-free assay; 10 µM): 68%
Cc1sc(C(=O)NC2COC2)cc1-n1cc(NC(=O)Nc2c(F)cccc2Cl)cn1 — remaining activity (enzyme activity; inhibitor; 10 µM): 106%
CSc1nc(C)c(-c2ccnc(Nc3ccc(N4CCOCC4)cc3)c2)[nH]1 — inhibition (enzyme activity; inhibitor; 10 µM): 1.4%
Cc1c(NC(=O)c2cc(C(N)=O)nc3cc(F)ccc23)c(C(F)(F)F)nn1Cc1ccc(C#N)cc1 — remaining binding (cell-free assay; competition with immobilised ligand; 1 µM): 88%
CS(=O)(=O)Nc1cccc(-c2csc(NC(=O)CSc3nc4nccnc4c(=O)n3CCc3ccccc3)n2)c1 — inhibition (enzyme activity; inhibitor; 10 µM): 3%
O=S(=O)(NC1CCC(c2cc(F)ccc2F)(S(=O)(=O)c2ccc(Cl)cc2)CC1)C(F)(F)F (centres unmarked) — remaining binding (cell-free assay; competition with immobilised ligand; 1 µM): 100%
Oc1cccc(-c2nc(N3CCOCC3)c3oc4ncccc4c3n2)c1 — remaining activity (enzyme activity; inhibitor; 10 µM): 106%
CNC(=O)c1cc(Oc2ccc(NC(=O)Nc3ccc(Cl)c(C(F)(F)F)c3)cc2)ccn1 — remaining signal (cell-free assay; 0.5 µM): 101%
CCOc1cc(-c2nncn2C)ccc1Nc1ncc2cc(C)nc(NCC(C)(C)C)c2n1 — inhibition (enzyme activity; inhibitor; FRET; 1 µM): < 15%
Clc1ccc(Nc2nnc(Cc3ccncc3)c3ccccc23)cc1 — remaining signal (cell-free assay; 0.5 µM): 101%
Cc1cc(NC(=O)c2cccc(S(F)(F)(F)(F)F)c2)cc(-n2ccn3nc(-c4cccnc4)cc23)c1 — remaining binding (cell-free assay; competition with immobilised ligand; 1 µM): 100%
COc1cc(Nc2cnc(C#N)c(O[C@H](C)CN(C)C)n2)ncc1-c1cnn(C)c1 — remaining activity (enzyme activity; inhibitor; radiometric; 10 µM): 70%
CCN(CC)CCNC(=O)c1c(C)[nH]c(/C=C2\C(=O)Nc3ccc(F)cc32)c1C — inhibition (enzyme activity; inhibitor; 10 µM): 8%
Cc1ccc(C(=O)NCc2ccsc2)cc1C#Cc1cn(C(C)C)c2ncnc(N)c12 — activity vs control (enzyme activity; inhibitor; 1 µM): 79%
CC/C(=N\NC(=O)NCc1cccc(O)c1)c1ccc(O)c(C)c1O — inhibition (enzyme activity; inhibitor; 0.1 µM): 3%
COc1cc2ncnc(Nc3ccc(Oc4ccccc4)c(C)c3C)c2cc1OC — inhibition (enzyme activity; inhibitor; 1 µM): 7%
CNCc1ccc(-c2cc(-c3nc(-c4ccc(S(=O)(=O)C(C)C)cc4)cnc3N)on2)cc1 — inhibition (enzyme activity; inhibitor; 2 µM): 6%
Nc1cnc(N2CCc3cc(S(=O)(=O)Nc4c(F)cc(Cl)cc4F)cc(N4CCCC4=O)c32)nc1 — remaining binding (cell-free assay; competition with immobilised ligand; 1 µM): 78%
Cc1cc(NC(=O)c2cccc3cc(-c4cccc5[nH]nc(N)c45)ccc23)ccc1F — activity vs control (enzyme activity; inhibitor; 0.1 µM): 98%
Cc1ccc(Nc2nccc(N(C)c3ccc4c(C)n(C)nc4c3)n2)cc1S(N)(=O)=O — inhibition (enzyme activity; inhibitor; 10 µM): 24%
COc1cc(Cl)c(C(=O)N[C@@H](CN[C@H]2CC[C@@H](N)CC2)Cc2ccc(C#N)cc2)cc1-c1ccc(CN[C@H](C)c2ccc(C)cc2)o1 — remaining activity (enzyme activity; inhibitor; 1 µM): 98%
COc1ccc2c(c1)O[C@H](c1ccc(OC)c(OC)c1)C[C@@H]2NC(=O)C1(c2ccc3c(c2)OC(F)(F)O3)CC1 — remaining binding (cell-free assay; competition with immobilised ligand; 1 µM): 100%
Cn1c(=O)n(-c2ccc(C(C)(C)C#N)cc2)c2c3cc(-c4cnc5ccccc5c4)ccc3ncc21 — remaining activity (enzyme activity; inhibitor; 10 µM): 87%
CC(C)(C)c1nc2c(s1)c1nc(N)ncc1c1ccc(NS(=O)(=O)c3c(F)cccc3F)c(F)c12 — remaining activity (enzyme activity; inhibitor; radiometric; 1 µM): 102%
O=C1CCc2cc(Nc3cc(OC4CCOCC4)c([N+](=O)[O-])cc3Cl)ccc2N1 — remaining binding (cell-free assay; competition with immobilised ligand; 1 µM): 96%
FC(F)(F)Oc1cccc(-c2cnc3ccc(-c4ccncc4)nn23)c1 — activity vs control (enzyme activity; inhibitor; radiometric; 1 µM): 95%
C=CC(=O)Nc1cc(Nc2nccc(Nc3cc(Cl)c(F)cc3C(C)(C)O)n2)c(OC)cc1N1CC[C@@H](N(C)C)C1 — inhibition (enzyme activity; inhibitor; 1 µM): 5%
CSc1cccnc1N1CCN(Cc2nc3ccccc3[nH]2)CC1 — remaining binding (cell-free assay; competition with immobilised ligand; 1 µM): 100%
O=C1NC(=O)c2cc(Nc3ccc(F)cc3)c(Nc3ccc(F)cc3)cc21 — remaining signal (cell-free assay; 0.5 µM): 98.5%
